Experimental data: PubChem BioAssay AID651647 (Sanford-Burnham Center for Chemical Genomics, 2012)
The campaign covered roughly 360,000 compounds. About 220 (0.061%) were called active. The list comes from a sample in which actives are over-represented; it also holds similar structures and randomly drawn compounds. Values without a mark were called inactive.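 How the source made its calls: active means GFP/RFP ratio change of at least 30% with cell ATP level not reduced by more than half and red fluorescence within 50% of control; inactive means the rest, inconclusive results apart.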

target: Matrix metalloproteinase-14 (Homo sapiens) (UniProt P50281); assay: blockers of MT1-MMP proenzyme processing, primary screen, HT1080 RFP-PRO-GFP cells, GFP/RFP fluorescence (AID 651647); conditions: overnight, at 20 µM, hits give high values, percent of plate control window, DMSO zero
Outline: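 Assay system: HT1080 RFP-PRO-GFP cells. Benchmarks: DMSO vehicle wells and RFP-L50D-GFP reporter cell wells. Times: overnight cell settling, then overnight compound exposure, 37 °C, 5% CO2. Compound: 20 µM single dose, 1% DMSO. Read-out basis: GFP/RFP fluorescence ratio.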

Structure (SMILES) | GFP/RFP ratio change
Cc1cc(C)cc(Oc2nc3c(C)cccn3c(=O)c2/C=C(\C#N)C(=O)NC2CCS(=O)(=O)C2)c1 (configuration not stated) | -5.71%
O=C(Cc1ccccn1)c1ccc(O)cc1O | -2.78%
CC(C)[C@H](NC(=O)N1CCn2c1nc1ccccc12)C(=O)NCCc1ccccc1 | 1.13%
CC1CC(C)CN(CCCNC(=O)Cn2ncc3c([nH]c4ccccc43)c2=O)C1 (configuration not stated) | -6.2%
O=C(NCCN1CCOCC1)c1ccccc1N1C(=O)[C@@H]2Cc3c([nH]c4ccccc34)C(c3cccc(Cl)c3)N2C1=O (some centres not stated) | -1.74%
Cc1ccc(CNC(=O)CC2Sc3ccccc3NC2=O)cc1 (configuration not stated) | 0.784%
COc1ccc2c(c1OC)C(=O)N(c1ncn[nH]1)C2 | 5.29%
O=C(CCN1CCN(C/C=C/c2ccccc2)CC1)Nc1cccc(F)c1 | 5.08%
O=[N+]([O-])c1cc(S(=O)(=O)N2CCCC2)ccc1NN=C1CCCC1 | 0.0654%
O=C(O)CC(Cn1cnnn1)c1ccccc1 (configuration not stated) | -0.417%
CCOc1ccc(NC(=O)CN(C)C(=O)CSc2ccccc2)cc1OCC | -8.63%
CNC(=S)N1CCC(NC(=O)C(Cc2ccc(F)cc2)NC(C)=O)CC1 (configuration not stated) | -0.719%
O=C(CSc1nc(C2CC2)nc2ccccc12)Nc1cccc(O)c1 | -3.6%
CCOC(=O)/C(N=Nc1cc(C(=O)O)cc(C(=O)O)c1)=C(\O)CCl | -3.33%
O=C1CCN(Cc2ccccc2)CCN1[C@H](CSc1ccccc1)c1ccccc1 | -2.64%
O=C(c1cc2c(s1)CCC2)N1CCN(c2ccccc2)CC1 | -1.39%
O=Cc1c(NCCc2cccc(F)c2)c2ccccc2[nH]c1=O | -3.4%
CN(C(=O)c1cccc(NC(=O)C2CCN(C(=O)OC(C)(C)C)CC2)c1)C1CCC1 | 6.42%
O=C(Cn1c(-c2cscn2)nc2ccccc21)Nc1ccc(Cl)cc1 | 0.072%
Cc1noc(COc2ccccc2OCc2onc(C)c2Cl)c1Cl | -3.96%
Cc1ccccc1S(=O)(=O)NC(=O)C1(C)CCN1C(=O)C1(c2ccc(Cl)cc2)CC1 (configuration not stated) | 0.579%
COC1=C/C(=C/c2c(N)n3nc(CC(=O)N4CCOCC4)sc3nc2=O)C=CC1=O | -33.2%

Structure (SMILES) | GFP/RFP ratio change
COc1ccccc1C1CCN(C(=S)Nc2ccc(Br)cc2)CC1 | -1.18%
CC[N+]1(CC)CC2=Cc3ccccc3CC2C1 (configuration not stated) | 0.892%
CCC1=C(OC(=O)N(CC)CC)N2C(=O)OC(=NCC3CC3)[C@]2(C)[C@H]2C1=CC[C@H]1C(=O)N(CC(=O)OC)C(=O)[C@H]12 | -1.64%
O=C(Nc1ccn(CCCNCc2ccc3[nH]ccc3c2)c(=O)n1)OCc1ccccc1 | -0.535%
CC(C)CC(=O)N1CCN(Cc2cccc(Cl)c2)CC1 | -0.171%
CC(Sc1nc2cc(Cl)ccc2s1)C(=O)Nc1ccc2c(c1)OCO2 (configuration not stated) | 3.37%
CCc1ccc(-c2cc3c(=O)n(CC(=O)NCCCN4CCN(Cc5ccccc5)CC4)nc(C)n3n2)cc1 | -3.13%
CCOC(=O)c1c(NC(=O)CCCN2CCOCC2)sc2c1CC(C)(C)OC2 | -2.69%
COc1cc(C(=S)NCc2ccccc2)cc(Br)c1O | 4.38%
CCOC(=O)C1(O)CC(C)=NN1C(=O)c1cccc(Br)c1 (configuration not stated) | 7.72%
CCC(C(=O)NCc1ccc(OC)cc1)n1nc(C)n2c(cc3occc32)c1=O (configuration not stated) | -2.32%
CCOc1ccc(NC(=O)[C@H](C)NC(=O)C2CC(=O)N(c3ccc(OC)cc3)C2)cc1 (some centres not stated) | 0.231%
CCCOC1CCCN(C(=O)c2cc(COc3cncc(Cl)c3)on2)C1 (configuration not stated) | 0.805%
COc1ccc(-c2noc(C(C)NS(=O)(=O)c3ccc(NC(C)=O)cc3)n2)cc1 (configuration not stated) | -4.06%
CC1(C)N=C(c2ccccn2)C(C)(C)N1O | -4.4%
O=C(NCCCn1ccnc1)C1CCCN(S(=O)(=O)c2cc(Cl)ccc2Cl)C1 (configuration not stated) | 0.609%
CCOC(=O)C1C(c2ccc(OC)c(OC)c2)c2c([nH][nH]c2=O)CC1(C)O (configuration not stated) | 4.39%
Cc1ccc2c(c1)N(CC(=O)NCCCN1CCCCC1)C(=O)c1cccnc1O2 | 1.06%
Cc1cc(OC(=O)c2ccc(Cl)cc2)cc(=O)n1C | 0.208%
O=C1NC[C@H](CCCCN2C[C@H](Cc3ccc(O)cc3)N(CC3CCCCC3)C(=O)C2=O)N(CCc2ccccc2)C1=O | 1.64%
O=C(CCc1ccccc1F)N1CCN(c2ccccc2)CC1 | -1.03%
COc1ccc(CC(NC(C)=O)C(=O)N2CCN(C(=O)Nc3cccc(Cl)c3)CC2)cc1OC (configuration not stated) | -3.43%

Structure (SMILES) | GFP/RFP ratio change
CCCCCc1ccc(-c2ccc(C(=O)O)cc2)nc1 | 0.418%
C/C(=C\c1ccco1)CN1CCC(N2CCC(C(=O)N3CCOCC3)CC2)CC1 | 0.944%
Cc1ccc2c(c1)N(S(=O)(=O)c1cc(-c3cc(C)no3)ccc1C)CCO2 | 0.714%
O=C1Nc2ccccc2NC(c2ccc3c(c2)OCO3)=C1N(Cc1ccc(F)cc1)C(=O)c1ccco1 | 1.27%
COc1ccc(CCN2CC(C(=O)NCCN3CCNC3=O)CCC2=O)cc1 (configuration not stated) | 0.0278%
O=C(c1cc(Cl)cc(Cl)c1)N1CCC(=O)N(C(COCc2ccccc2)Cc2ccccc2)CC1 (configuration not stated) | -5.95%
CC(=O)c1cc2c(cc1NC(=O)CN1CCCCCC1)OCO2 | -5.12%
CCN(c1ccccc1)S(=O)(=O)c1ccc2[nH]c(=O)[nH]c2c1 | -1.12%
CCOC(=O)C1CCN(C(=O)Nc2ccc(C)c(Cl)c2)CC1 | 2.62%
COc1ccc(NC2CCCN(C(=O)c3ccccc3-c3ncc[nH]3)C2)cc1 (configuration not stated) | 3.89%
Cc1cc(-c2nnc(SCC(=O)Nc3ccc(S(N)(=O)=O)cc3)n2N)n[nH]1 | -2.72%
Brc1ccc(Nc2c3c(nc4ncnn24)CCC3)cc1 | 1.92%
O=C1CCCC(O)=C1N=Nc1ccc2ncsc2c1 | 4.19%
COc1ccc(C)cc1NC(=O)CCCN1C(=O)NC(C)(C)C1=O | -3.61%
Cc1cc2ccccc2n1CCNC(=O)COc1ccc2ccccc2c1 | 30.8% (active)
O=C(c1cccc(Cl)c1)N1CCN(Cc2ccccc2)CC1 | 30.7% (active)
Cc1ccc(NC(=O)COc2coc(CN3CCc4ccccc4C3)cc2=O)cc1Cl | -6.33%
CCOC(=O)C1C(C)C(C(C)(C)C)N(S(=O)(=O)c2ccc(C)cc2)C1c1ccccc1 (configuration not stated) | -10.4%
C[C@@H]1CN([C@@H](C)CO)C(=O)c2cc(Br)cnc2O[C@@H]1CN(C)C(=O)C1CCCCC1 | 5.19%
O=C(Cn1cnc2cc([N+](=O)[O-])ccc2c1=O)NC(=O)NCc1ccccc1 | 1.03%
CN(CC(=O)NC(=O)Nc1ccccc1F)Cc1ccccc1 | 1.45%
O=C(COC(=O)C1CCN(S(=O)(=O)c2ccc3c(c2)OCCO3)CC1)Nc1ccccc1OC(F)F | -1.25%

Structure (SMILES) | GFP/RFP ratio change
Cc1cc(-c2nnc(CCC(=O)NC(c3ccccc3)c3ccccc3)o2)no1 | -0.114%
COC(=O)c1cnc(Nc2cc(C)ccc2OC)c2ccccc12 | -1.73%
Cc1ccc(Nc2ccccc2N)cc1 | -12%
COC(=O)NNC(=O)C1CCC(C)CC1 (configuration not stated) | 0.231%
COC(=O)C(NS(=O)(=O)c1ccc(F)cc1)c1ccccc1 (configuration not stated) | 0.566%
CCc1cc(-c2nnn(CCC3COCCO3)c2CC)ccc1-c1cn(Cc2ccc3ccccc3c2)nn1 (configuration not stated) | 2.05%
CCOC(=O)c1cc(-c2sc(NC(=O)c3ccccc3)nc2C)n(Cc2ccccc2)n1 | -13.8%
COc1ccc(C(=O)CN2C(=O)NC(C)(c3ccc(C)cc3)C2=O)cc1OC (configuration not stated) | 5.51%
COC(=O)c1ccccc1Oc1c(F)c(F)nc(N2CCOCC2)c1F | 2.7%
COc1c(O)cccc1-c1nnn(CCC(=O)OCC(=O)c2ccccc2)n1 | 4.76%
CCOc1ccc(CCNC(=O)COC(=O)C2CCN(S(=O)(=O)c3ccccc3)CC2)cc1OCC | 2.91%
O=C(CP(=O)(c1ccccc1)c1ccccc1)N1CCOCC1 | 1.97%
CCc1cccc2c(C=C(C#N)C#N)cn(CC(=O)N3CCCCC3)c12 | 0.243%
CCc1ccc(NC(=O)N[C@H](C(=O)O)C(C)CC)cc1 (some centres not stated) | 2.36%
NS(=O)(=O)c1ccc(N2C(=O)C3C4CC(C(Br)C4Br)C3C2=O)cc1 (configuration not stated) | -0.391%
CN(C)CCCn1c(SCc2ccc(Cl)cc2)nnc1-c1ccncc1 | 1.22%
Cn1c(=S)sc2ccc3ccccc3c21 | 2.62%
O=c1[nH]c2ccccc2n2c(-c3ccccc3)nnc12 | 2.93%
COc1ccc(-c2cc(NC(C)=O)c3ncc(-c4cc(OC)c(OC)c(OC)c4)n3c2)cn1 | -4.94%
CCOC(=O)c1cnc2c(c(C)nn2CC)c1Cl | 2.11%
CN=C1C=C/C(=N/N=c2\ccn(O)cc2C)C=C1C | 61% (active)
